# Most compounds without a hit are left out; they make up all but 1.6% or so of the library.
# DNA FID counter: compounds displacing fluorescent DNA intercalator, primary screen, artefact control for HCV NS3 helicase inhibitor project, biochemical, FID fluorescence. DNA fluorescent intercalator displacement. inhibition, % at 7.9 µM. 0.17% of 290,000 active. AID 1845, 2009; in the data active = inhibition above about 37%;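 also: 0% = vehicle and 100% = reference compound; higher means more ethidium bromide displaced from hairpin DNA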
# Apaf-1 inh: inhibitors of human Apaf-1 apoptosome, primary screen, biochemical, DEVD-Rh110 fluorescence, uHTS; reconstituted apoptosome caspase-3 activity; AID 489030, 2010; inhibition, % at 20 µM; Apoptotic protease-activating factor 1 (Homo sapiens), O14727; 0.71% of 330,000 active; active = inhibition of at least 40% at 20 µM;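 also: plate controls were DMSO wells for no effect and DEVD-CHO caspase inhibitor wells for full effect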
#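 Assay system: Apoptosome proteins | Medium: pH 7.5 Hepes buffer with CHAPS, BSA, DTT | Also added: Cytochrome c and DEVD-Rh110 substrate | Times: 30 min plus 50 min, RT | Detection: Rhodamine 110 fluorescence at Ex 480/Em 540 nm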
# RAD52 anneal inh: RAD52 DNA annealing inhibitors, primary screen, biochemical, FRET, single point, set 2 | DNA repair protein RAD52 homolog (Homo sapiens), P43351 | recombinant RAD52 DNA annealing, FRET fluorescence | inhibition, % at 18.7 µM | 0.46% of 360,000 active | AID 651710, 2012;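 active = every replicate showing at least 50% inhibition; inconclusive = mean inhibition at least 50% but not in every replicate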
# UBC13 inh: UBC13 polyubiquitin chain formation inhibitors, primary screen, biochemical, TR-FRET, uHTS; inhibition, % at 20 µM; AID 485273, 2010; 0.47% of 330,000 active; in the data active = inhibition above about 45%, passing the limit was not always enough; inconclusive = no clear call, values can overlap the other calls
# RAD54 branch: inhibitors of human RAD54 branch migration, primary screen, biochemical, fluorescence, single point | RAD54 Holliday junction branch migration, FAM/BHQ fluorescence | 0.14% of 360,000 active | AID 602329, 2012 | inhibition, % at 10.4 µM;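 active = mean normalized replicate activity at least 40 and at least half of replicates scoring 40 or more; inconclusive = only one of the two criteria met; inactive = mean below 40 and under half of replicates reaching 40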;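 also: 0% = median of neutral control wells and 100% = median of positive control wells; inhibitors cause a drop in the FAM fluorescence signal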
# Neddyl block: inhibitors of cullin neddylation, primary screen, biochemical, TR-FRET, uHTS, NAE and Ubc12; NEDD8-conjugating enzyme Ubc12 (Homo sapiens) + NEDD8-activating enzyme E1 regulatory …; 0.58% of 360,000 active; calls only at 25 µM; AID 651699, 2012; in the data active = inhibition above about 36%
# Casp3 counter: CASP3 inhibitor validation, counterassay for project on UBE2N polyubiquitination blockers, biochemical, one dose | shares compounds with UBC13 inh | Recombinant caspase-3, Caspase-Glo 3/7 luminescence, 60 min | inhibition, % at 20 µM | 4% of 1,400 active;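 active = mean inhibition across replicates above about 26%, limit read from the data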;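 also: plate controls were DMSO with caspase-3 for no effect and DMSO wells lacking enzyme for full effect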
# UBC13 confirm: UBC13 polyubiquitination inhibitors, single-point retest, confirmation, biochemical, TR-FRET, single concentration; shares compounds with UBC13 inh; inhibition, % at 10 µM; 68% of 1,400 active; in the data active = inhibition above about 45%; inconclusive = no clear call, values can overlap the other calls
# Numbers without * were called inactive; i = inactive; u = inconclusive; x = no result shown.
SMILES,DNA FID counter,Apaf-1 inh,RAD52 anneal inh,UBC13 inh,RAD54 branch,Neddyl block,Casp3 counter,UBC13 confirm
CCOc1cc(C2C(C#N)=C(N)Oc3n[nH]c(-c4ccccc4)c32)ccc1O (stereo not given),-4,12,x,83*,-3,i,3,100*
Cc1ccc2oc(Nc3nc(-c4ccccc4)cc(=O)[nH]3)nc2c1,-4,-6,-15,5,x,x,x,x
CC1CCN(S(=O)(=O)c2ccc(NC(=O)CCN3C(=O)c4ccccc4C3=O)cc2)CC1,2,-11,-13,9,x,i,x,x
CCOc1ccc(-c2csc(NC(=O)c3cccc(N4C(=O)CCC4=O)c3)n2)cc1,-4,-15,-6,58*,2,i,-2,u
COc1ccc2c3c([nH]c2c1)[C@H](CO)N(C(C)=O)CC31CCN(C(=O)Nc2ccc(F)cc2F)CC1,x,x,5,x,x,x,x,x
O=C(CCCCCN1C(=O)c2ccccc2C1=O)Nc1ccc(S(=O)(=O)N2CCCCC2)cc1,-18,-32,x,100*,2,i,6,112*
COc1ccccc1NC(=O)CSc1nc2ccccc2n1C(C)=O,-8,-3,x,46*,12,i,-1,28
COc1ccc(-c2noc(CCC(=O)NCC3CCN(Cc4cccc(C)c4)CC3)n2)cc1,13,6,x,54*,7,i,3,49*
CCCCn1c(-c2cccs2)nc2nc3ccccc3nc21,-1,19,x,56*,7,x,-1,45*
CC[n+]1c(/C=C/N(C)c2ccccc2)n(-c2ccccc2)c2ccc(-c3nc4ccccc4s3)cc21,41*,82*,x,84*,36,x,1,98*
C#CCOCCOCCOCCNc1nc(N2CCN(C(=O)C(Cc3cc4ccccc4[nH]3)n3cc(C(N)Cc4ccc(O)cc4)nn3)CC2)nc(N2CCN(C(=O)C(CCC(=O)O)n3cc(C(N)C(C)CC)nn3)CC2)n1 (stereo not given),x,11,-15,10,4,i,x,x
Cc1ccc(S(=O)(=O)NNC(=O)C(=O)NNc2ccccn2)cc1,-11,-6,x,69*,-2,i,-1,81*
O=C(NCc1ccco1)c1cnc2sccn2c1=O,0,0,-5,-11,-1,i,x,x
Oc1ccc(C[C@H]2CNCCN2CCC23CC4CC(CC(C4)C2)C3)cc1,x,24,-7,38,7,i,x,x
CCOc1ccc(NC(=O)NNC(=O)c2ccc3ccccc3c2O)cc1,-8,13,-4,49*,-2,i,-2,16
CCCCC(=O)Nc1ccc2c3c(cccc13)C(=O)N2CC,-10,-7,x,60*,x,i,2,66*
CC(=O)c1cccc(NC(=S)NCc2ccccc2)c1,-4,8,-5,3,8,i,x,x
CCc1ccc(Nc2n[n+](-c3ccccc3)c(-c3c(Cl)cccc3Cl)s2)cc1,30,44*,4,46*,4,i,-3,32
Cc1ccc(OCC(=O)NNC(=S)NC(=O)C2CC2)c(C)c1,-27,-5,-12,85*,2,i,2,106*
Cc1ccc(-c2nn(-c3ccccc3)cc2CSC(=N)N)cc1,24,25,x,45*,x,i,1,48*
O=C(C[C@H]1C=C[C@H](NC(=O)C2CC2)[C@H](CO)O1)NCCc1cscn1,x,x,-1,x,x,x,x,x
CCCCCc1cc(=O)oc2c(C(CCN3CCCCC3)c3cc(OC)c(OC)c(OC)c3)c(OC)cc(OC)c12 (stereo not given),x,29,47,81*,17,i,3,46*
C[C@H]1CN([C@@H](C)CO)S(=O)(=O)c2ccc(C3=CCCCC3)cc2O[C@H]1CN(C)S(=O)(=O)c1cn(C)cn1,x,x,4,x,-8,x,x,x
Cc1c(CCOC(=O)CC23CC4CC(CC(C4)C2)C3)sc[n+]1CC(=O)c1ccccc1,7,34,42,47*,x,i,-3,52*
COc1ccc(-c2c3c(cc(C)[n+]2[O-])oc2ccc(OC)cc23)cc1,-19,12,x,4,x,i,x,x
SMILES,DNA FID counter,Apaf-1 inh,RAD52 anneal inh,UBC13 inh,RAD54 branch,Neddyl block,Casp3 counter,UBC13 confirm
CC(=O)Nc1ccc2c(c1)C(=O)N(C)[C@H]1CC[C@H](CC(=O)Nc3ccc(Cl)cc3)O[C@@H]1CO2,x,x,6,x,3,x,x,x
CCOC(=O)Cc1cc(=O)[nH]c(Nc2nc3ccccc3o2)n1,-5,-7,x,82*,10,i,45*,93*
CC(C)Cn1c(-c2cccs2)nc2nc3ccccc3nc21,-11,17,x,38,2,x,x,x
COC(=O)Cc1cc(=O)[nH]c(Nc2nc3ccccc3o2)n1,-17,5,x,58*,5,i,18,73*
CC(=O)Nc1cccc(Oc2ncnc3scc(-c4ccccc4)c23)c1,-26,5,x,3,-12,i,x,x
Cn1ncc(N=Cc2c(O)ccc3ccccc23)c1C(=O)N1CCOCC1,0,7,x,3,-5,i,x,x
Cc1ccc(O)c(CNCCNCc2cc(C)ccc2O)c1,x,28,-19,50*,5,i,0,52*
Cc1nc(Nc2cnc(/C=C/c3cc(C(=O)Nc4cccc(C(F)(F)F)c4)ccc3C)cn2)cc(N2CCNCC2)n1,15,75*,x,88*,x,x,5,116*
Cc1sc[n+](CC(=O)c2ccc(Br)cc2)c1C,-2,16,-5,10,-14,i,x,x
C[C@@H]1CN([C@@H](C)CO)C(=O)c2cc(NC(=O)c3ccncc3)ccc2O[C@@H](C)CCCCO[C@@H]1CN(C)Cc1ccncc1,x,x,-6,x,-5,x,x,x
O=C1Nc2cc(Cl)c(Cl)cc2N(O)N1c1ccc(Cl)cc1,2,-21,-5,3,-16,i,x,x
Cc1ccc(C)c(N2CCN(CCCNC(=O)CCC(=O)N3CCOc4ccc(Cl)cc43)CC2)c1,28,25,13,60*,x,x,-2,80*
O=C(N[C@@H]1CC[C@@H](CCNS(=O)(=O)c2ccc(Cl)cc2)O[C@H]1CO)c1cccnc1,x,x,-18,x,0,x,x,x
